Data as given in ChEMBL document CHEMBL1141303, “Macrolactins O-R, glycosylated 24-membered lactones from Bacillus sp. AH159-1” (J Nat Prod, 2007).
≈ marks a conversion by molar mass, not a printed value.

What was measured:
[1] = test system: Escherichia coli; assay: Antibacterial activity against Escherichia coli KCTC 1924 after 18 hrs by microdilution method; assay type: functional; conditions: KCTC 1924, 18 h
Outline: (§1)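 Broth microdilution assay. The minimum restrictive concentration (MRC) was taken as the lowest concentration that reduced growth by at least 50%.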

[2] = target: T1, Peptide deformylase (Staphylococcus aureus subsp. aureus Mu50, UniProt P68825); assay: Inhibition of Staphylococcus aureus peptide deformylase
T1 sequence (P68825 whole entry): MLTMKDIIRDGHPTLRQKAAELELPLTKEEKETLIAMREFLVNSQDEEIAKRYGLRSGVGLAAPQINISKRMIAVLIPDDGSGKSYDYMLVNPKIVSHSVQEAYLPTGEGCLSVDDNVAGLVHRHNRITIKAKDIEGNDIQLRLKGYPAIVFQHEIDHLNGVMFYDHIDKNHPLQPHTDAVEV

[3] = test system: Bacillus subtilis; assay: Antibacterial activity against Bacillus subtilis KCTC 1021 after 18 hrs by microdilution method; assay type: functional; outline: as §1
[4] = test system: Staphylococcus aureus; assay: Antibacterial activity against Staphylococcus aureus RN4220 after 18 hrs by microdilution method; assay type: functional; outline: as §1

MIC [1] [µg/mL] | IC50 [2] [µM] | SMILES | MRC [3] [µg/mL] | MRC [4] [µg/mL]
100 (≈ 177 µM) | 61.5 | C[C@@H]1CCC/C=C/C=C/[C@H](O)C[C@@H](O)C/C=C/C=C/[C@@H](O[C@H]2O[C@@H](CO)[C@H](O)[C@@H](O)[C@@H]2O)C/C=C/C=C\C(=O)O1 [MACROLACTIN R] | 100 | 100
100 (≈ 177 µM) | 53.5 | C[C@@H]1CCC/C=C/CCC(=O)C[C@@H](O)C/C=C\C=C\[C@@H](O[C@H]2O[C@@H](CO)[C@H](O)[C@@H](O)[C@@H]2O)C/C=C/C=C\C(=O)O1 [MACROLACTIN O] | 100 | 100
100 (≈ 173 µM) | 57.7 | CC[C@@H]1CCC/C=C/C=C/[C@H](O)C[C@@H](O)C/C=C\C=C\[C@@H](O[C@H]2O[C@@H](CO)[C@H](O)[C@@H](O)[C@@H]2O)C/C=C/C=C\C(=O)O1 [MACROLACTINN P] | 100 | 100
100 (≈ 177 µM) | 12.1 | C[C@@H]1CCC/C=C\C=C\[C@H](O)C[C@@H](O)C/C=C\C=C\[C@@H](O[C@H]2O[C@@H](CO)[C@H](O)[C@@H](O)[C@@H]2O)C/C=C/C=C\C(=O)O1 [MACROLACTIN Q] | 100 | 100
